Measured values reported in ChEMBL document CHEMBL1124212, “Synthesis of novel 3-substituted beta-carbolines as benzodiazepine receptor ligands: probing the benzodiazepine receptor pharmacophore” (J Med Chem, 1988).

Assays:
[1] = biological target: GABA-A receptor; anion channel; assay: In vitro inhibition of binding to the benzodiazepine receptor in rat cerebral cortical membrane using [3H]diazepam as radioligand; type: cell membranes
Method in brief: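 Rat cerebral cortex homogenized in 50 mM Tris-HCl, pH 7.4, spun at 20000g for 20 min at 4 °C, and washed three times. Nonspecific binding was measured with 10 μM flunitrazepam (final). IC50 was estimated from Hill plots.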

[2] = system: Mus musculus; assay: Proconvulsant effect on mice 15 min after ip administration of at 1.25 mg/kg dose; type: functional; settings: route intraperitoneal
Method in brief: (§1)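 Adult male mice (~25 g) were given drug ip in vehicle (20% diluted Emulphor in saline). They were challenged with pentylenetetrazole (40 mg/kg ip, in water) 15 or 120 min later. Animals were watched for 15 min for clonic-tonic convulsions, scored as % of animals convulsing, with at least 10 animals per dose.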

[3] = system: Mus musculus; assay: Proconvulsant effect on mice 15 min after ip administration of a 2.5 mg/kg dose; type: functional; settings: route intraperitoneal; method in brief: as §1
[4] = system: Mus musculus; assay: Proconvulsant effect on mice 15 min after ip administration of a 10 mg/kg dose; type: functional; settings: route intraperitoneal
Method in brief: (§2)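 Adult male mice (~25 g) given test drug or vehicle (0.1 mL of 20% diluted Emulphor in saline) ip at the stated dose, then challenged 15 or 120 min later with pentylenetetrazole 40 mg/kg ip (in water). Animals watched 15 min after PTZ for clonic-tonic convulsions; % convulsing recorded; at least 10 animals per dose.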

[5] = system: Mus musculus; assay: Proconvulsant effect on mice 15 min after ip administration of a 5 mg/kg dose; type: functional; settings: route intraperitoneal; method in brief: as §1
[6] = system: Mus musculus; assay: Proconvulsant effect on mice 120 min after ip administration of a 10 mg/kg dose; type: functional; settings: route intraperitoneal; method in brief: as §1
[7] = system: Mus musculus; assay: Proconvulsant effect on mice 15 min after ip administration of a 20 mg/kg dose; type: functional; settings: route intraperitoneal; method in brief: as §1
[8] = species on record: Rattus norvegicus; assay: In vitro inhibition of [3H]diazepam binding to GABA-A benzodiazepine receptor of rat cerebral cortical membrane
Method in brief: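 Rat cerebral cortex homogenized in 50 mM Tris-HCl, pH 7.4, spun at 20000g for 20 min at 4 °C, and washed three times. […] Nonspecific binding was measured with 10 μM flunitrazepam (final). IC50 was estimated from Hill plots.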

[9] = system: Mus musculus; assay: Proconvulsant effect on mice 120 min after ip administration of a 25 mg/kg dose; type: functional; settings: route intraperitoneal; method in brief: as §2
[10] = system: Mus musculus; assay: Proconvulsant effect on mice 15 min after ip administration of a 25 mg/kg dose; type: functional; settings: route intraperitoneal; method in brief: as §2

Structure (SMILES) | IC50 [1] | other results
CCOC(=O)c1cc2c(cn1)sc1ccccc12 | 980 nM | 
COC(=O)c1cc2ccccc2cn1 | 13200 nM | 
S=C=Nc1cc2c3ccccc3nc-2c[nH]1 | 8 nM | 
Cn1c2ccccc2c2c3[nH]c4ccccc4c3ncc21 | 1160 nM | 
c1ccc(CNc2cc3c(cn2)[nH]c2ccccc23)cc1 |  | IC30 [8]: 1280 nM
c1ccc2c(c1)[nH]c1cnccc12 [NORHARMANE] | 1620 nM | 
COC(=O)c1cc2c(cn1)[nH]c1ccccc12 [BETA-CCM] | 5 nM | 
CCOC(=O)c1cc2c(cn1)[nH]c1ccccc12 |  | Convulsion [9]: 30%; Convulsion [4]: 33%; Convulsion [10]: 96%

Now from value to molecule, other results behind:

IC50 [1] | Structure (SMILES) | other results
124 nM | COc1cc2c(cn1)[nH]c1ccccc12 | 
11 nM | CCCOc1cc2c(cn1)[nH]c1ccccc12 | 
45 nM | Clc1cc2c(cn1)[nH]c1ccccc12 | 
24 nM | CCOc1cc2c(cn1)[nH]c1ccccc12 | Convulsion [2]: 30%; Convulsion [3]: 40%; Convulsion [4]: 84%; Convulsion [5]: 50%; Convulsion [6]: 60%; Convulsion [7]: 100%
4000 nM | Oc1cc2c3ccccc3nc-2c[nH]1 | 
> 50000 nM | COC(=O)c1cc2c3ccccc3n(C)c2cn1 | 
125 nM | O=[N+]([O-])c1cc2c3ccccc3nc-2c[nH]1 | 
1920 nM | c1ccc2c(c1)[nH]c1c2ccc2[nH]c3ccccc3c21 | 
